pIC50, pKd, pKi: −log10 of the molar value. In brackets after ≈: the same amount, converted by molar mass.
Experiments:
dengue virus type 2 = experiment: Antiviral activity against dengue virus 2 infected in african green monkey Vero cells assessed as reduction in viral replication dosed after adsorption with 200 FFU of virus for 1 hour by foci forming unit reduction assay; type: functional, organism-based
[1] = Inhibition of dengue virus 3 NS2B-NS3 serine protease assessed as reduction in hydrolysis of Boc-Gly-Arg-Arg-7-amino-4-methylcumarin substrate by Dixon plot; parameters: species or system dengue virus type 3
[2] = Inhibition of dengue virus 2 NS2B-NS3 serine protease assessed as reduction in hydrolysis of Boc-Gly-Arg-Arg-7-amino-4-methylcumarin substrate; parameters: species or system dengue virus type 2
[3] = Inhibition of dengue virus 3 NS2B-NS3 serine protease assessed as reduction in hydrolysis of Boc-Gly-Arg-Arg-7-amino-4-methylcumarin substrate; parameters: species or system dengue virus type 3
Outline: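 Recombinant DENV3 NS2B-NS3 (50 nM) was run in 50 mM Tris HCl pH 9.0 with 1 mM CHAPS and 100 substrate. Compounds in DMSO were screened at 50 final, with IC50 from serial dilutions over 0.5–200. Three independent determinations in duplicate; background-corrected 2-parameter fit (lower limit 0, upper 100).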

[4] = Inhibition of dengue virus 2 NS2B-NS3 serine protease assessed as reduction in hydrolysis of Boc-Gly-Arg-Arg-7-amino-4-methylcumarin substrate by Dixon plot; parameters: species or system dengue virus type 2
Outline: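 Recombinant DENV2 NS2B-NS3 at 47.63 nM in 200 mM Tris-HCl pH 9.5, 6 mM NaCl, 30% glycerol. Boc-Gly-Arg-Arg-AMC at 25–200 µM with inhibitor fixed at 10–32 µM; AMC release read at ex 380/em 460 nm. Analysed by Lineweaver-Burk and Dixon plots, with Ki = Kiapp/(1+[S]/Km), [S] […] Mean of three independent assays.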

[5] = Binding affinity to NT-647-NHS fluorescent dye-labeled dengue virus 3 NS2B-NS3 serine protease incubated for 10 mins by microscale thermophoresis method; parameters: species or system dengue virus type 3
Outline: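 Recombinant DENV3 NS2B-NS3, dye-labeled, mixed 1:1 with ligand dilutions to a final 25 nM protein and 0.06–1000 µM ligand. Buffer: 50 mM Tris-HCl pH 9.0, 1 mM CHAPS, plus 10% DMSO and 0.05% Tween 20 on the ligand side only. After 10 min, capillary thermophoresis was measured. KD came from data fitting, mean of three independent assays.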

[6] = Non-competitive inhibition of dengue virus 2 NS2B-NS3 serine protease assessed as reduction in hydrolysis of Boc-Gly-Arg-Arg-7-amino-4-methylcumarin substrate by Lineweaver-Burk plot and Dixon plot; parameters: species or system dengue virus type 2

O.O=c1c(O)c(-c2ccc(O)c(O)c2)oc2cc(O)cc(O)c12 [QUERCETIN DIHYDRATE]
IC50 (dengue virus type 2): 35.7 µg/mL | pKi [1]: 4.70 | pIC50 [2]: 4.45 | pIC50 [3]: 4.64 | pKi [4]: 4.68 | pKd [5]: 4.70

O=c1c(O[C@@H]2O[C@H](CO)[C@@H](O)[C@H](O)[C@H]2O)c(-c2ccc(O)c(O)c2)oc2cc(O)cc(O)c12 [ISOQUERCETIN]
pKi [1]: 4.43 | pIC50 [2]: 4.36 | pIC50 [3]: 4.37 | pKi [4]: 4.59

O=c1c(O)c(-c2ccc(O)cc2)oc2cc(O)cc(O)c12 [KAEMPFEROL]
pKi [1]: 4.62 | pIC50 [2]: 4.42 | pIC50 [3]: 4.56 | pKi [4]: 4.65

C[C@@H]1O[C@@H](Oc2c(-c3ccc(O)c(O)c3)oc3cc(O)cc(O)c3c2=O)[C@H](O)[C@H](O)[C@H]1O [QUERCITRIN]
pKi [1]: 4.55 | pIC50 [2]: 4.36 | pIC50 [3]: 4.49 | pKi [4]: 4.59

O=c1c(O)c(-c2cc(O)c(O)c(O)c2)oc2cc(O)cc(O)c12 [MYRICETIN]
pKi [1]: 4.59 | pIC50 [2]: 4.65 | pIC50 [3]: 4.53 | pKi [6]: 5.33

O=c1c(O)c(-c2ccc(O)c(O)c2)oc2cc(O)ccc12 [FISETIN]
IC50 (dengue virus type 2): 55 µg/mL (≈ 192 µM)

O=c1cc(-c2ccccc2)oc2cc(O)c(O)c(O)c12 [BAICALEIN]
IC50 (dengue virus type 2): 6.46 µg/mL (≈ 23.9 µM)
